Assay [1] deals with T1, 5-hydroxytryptamine receptor 1A (Rattus norvegicus, UniProt P19327).
T1 sequence (P19327 whole entry): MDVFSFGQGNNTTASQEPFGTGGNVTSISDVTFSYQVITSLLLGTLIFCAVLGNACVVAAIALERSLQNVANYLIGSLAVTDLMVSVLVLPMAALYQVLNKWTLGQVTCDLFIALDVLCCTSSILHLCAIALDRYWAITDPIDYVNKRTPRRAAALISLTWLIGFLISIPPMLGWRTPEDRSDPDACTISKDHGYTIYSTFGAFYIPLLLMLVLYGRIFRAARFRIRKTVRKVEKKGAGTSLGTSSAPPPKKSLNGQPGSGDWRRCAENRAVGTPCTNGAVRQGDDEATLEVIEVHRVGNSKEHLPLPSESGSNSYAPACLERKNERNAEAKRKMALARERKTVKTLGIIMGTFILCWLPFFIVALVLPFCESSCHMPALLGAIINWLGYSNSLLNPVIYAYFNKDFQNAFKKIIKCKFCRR
Nature of the assay: Binding affinity towards 5-hydroxytryptamine 1A receptor in the rat brain (hippocampus) using [3H]8-OH-DPAT. Type of assay: tissue-based. In short, it runs like this: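 Rat hippocampal membranes; competition binding against [3H]-8-OH-DPAT (190 Ci/mmol) using 10-14 drug concentrations, each run in triplicate. Ki derived from at least three independent competition experiments. Remaining conditions follow a previously published procedure.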

Assay [2] concerns Rattus norvegicus. Nature of the assay: Compound was tested for the induction of behavioral syndrome (forepaw treading) in rats at a dose of 10 mg/kg. The format is functional. In short, it runs like this: (§1)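 Male Wistar rats (220-260 g), reserpine 1 mg/kg sc 18 h before test; compound as fresh aqueous solution ip, rats placed in cages 5 min beforehand. 45-s observation sessions began 3 min after injection, repeated every 3 min over five periods; forepaw treading and flat body posture scored 0 (absent) to 3 (intense). 6-8 rats/dose; mean ± SEM, Dunnett's test.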

The subject of assay [3] is Rattus norvegicus. Kind of assay: Compound was tested for the induction of behavioral syndrome (forepaw treading) in rats at a dose of 5 mg/kg. The format is functional. In short, it runs like this: as §1
Assay [4] relates to Rattus norvegicus. Kind of assay: Effect on the 8-OH-DPAT-Induced Behavior(flat body posture) in Reserpine Pretreated Rats at a dose of 5 mg/kg. Type of assay: functional. In short, it runs like this: (§2)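 Reserpinized male Wistar rats (reserpine 1 mg/kg sc, 18 h prior); compound ip 15 min before 8-OH-DPAT 5 mg/kg ip, fresh aqueous solutions. Observations began 3 min after 8-OH-DPAT, repeated every 3 min for 15 min; flat body posture ranked 0-3. 6-8 rats/dose; mean ± SEM, Dunnett's test vs vehicle + 8-OH-DPAT.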

In assay [5] the test system is Rattus norvegicus. Nature of the assay: Compound was tested for the induction of lower lip retraction in rats at a dose of 5 mg/kg. The format is functional. Put shortly: (§3)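 Male Wistar rats (220-260 g), compound ip as fresh aqueous solution, 6-8 animals/dose, each used once. Rats caged individually; lower lip retraction scored at 15, 30 and 45 min post-injection: 0 incisors not visible, 0.5 partly, 1 completely visible. Mean ± SEM score; Dunnett's test vs vehicle.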

Assay [6] concerns Rattus norvegicus. Kind of assay: Effect on the 8-OH-DPAT-Induced Behavior(flat body posture) in Reserpine Pretreated Rats at a dose of 10 mg/kg. Type of assay: functional. Put shortly:
as §2

The subject of assay [7] is Rattus norvegicus. Nature of the assay: Compound was tested for the induction of behavioral syndrome(flat body posture) in rats at a dose of 5 mg/kg. Type of assay: functional. Put shortly:
as §1

In assay [8] the test system is Rattus norvegicus. Kind of assay: Compound was tested for the induction of behavioral syndrome(flat body posture) in rats at a dose of 10 mg/kg. Type of assay: functional. In short, it runs like this: as §1
For assay [9], the system named is Rattus norvegicus. Nature of the assay: Compound was tested for the induction of lower lip retraction in rats at a dose of 1.25 mg/kg. The format is functional. Put shortly: as §3
Assay [10] has as its system Rattus norvegicus. Nature of the assay: Compound was tested for the induction of lower lip retraction in rats at a dose of 2.5 mg/kg. The format is functional. Put shortly: as §3

For six compounds, Ki, Behavioral score and LLR score results are on record in ChEMBL document CHEMBL1129514 (J Med Chem, 1996).

The structures appear in SMILES notation. Values joined by “and” are separate entries in the source; they are usually repeats but may differ in a detail not shown here. Identical values can stand only once.

In turn, `O=C1c2ccccc2C(=O)N1CCN1CCc2ccccc2C1` gave a Ki in assay [1] of 41.3 µM.

In turn, `O=C1CC2(CCCC2)CC(=O)N1CCN1CCc2ccccc2C1` displayed a Ki in assay [1] of 1.33 µM. This Ki is about 31-fold lower than that of the compound before.

Turning to `O=C1c2ccccc2C(=O)N1CCCCN1CCc2ccccc2C1`, in assay [1], the Ki amounted to 0.14 µM.

On to `O=C1CC2(CCCC2)CC(=O)N1CCCCN1CCN(c2ncccn2)CC1` [BUSPIRONE], for which the Behavioral score in the assay with Rattus norvegicus [2] is 0.6; with Rattus norvegicus [3], 0.2; with Rattus norvegicus [4] it was 14.3 and 5; in the assay on Rattus norvegicus [6], 9.5 and 3.7; with Rattus norvegicus [7], 6.8; in the assay with Rattus norvegicus [8], 6.4. Moreover, the results for the LLR score with Rattus norvegicus [5], in the assay on Rattus norvegicus [9] and in the assay on Rattus norvegicus [10] were 2.4, 1.6 and 2.3, respectively.

In turn, `c1ccc2c(c1)CCNC2` [1,2,3,4-TETRAHYDROISOQUINOLINE] came in with a Ki in [1] above 50 µM.

`O=C1CC2(CCCC2)CC(=O)N1CCCCN1CCc2ccccc2C1`: the Behavioral score is 2.7 in the assay with Rattus norvegicus [2]; 2 in the assay with Rattus norvegicus [3]; 14.5 and 8.9 with Rattus norvegicus [4]; 13.7 and 7.8 in the assay with Rattus norvegicus [6]; 7.8 with Rattus norvegicus [7]; 11 in the assay on Rattus norvegicus [8]. This compound also registered a Ki in assay [1] of 0.005 µM. Further, the results for the LLR score in the assay with Rattus norvegicus [5], in the assay on Rattus norvegicus [9] and with Rattus norvegicus [10] were 2.5, 1.2 and 1.9, respectively.

A word on the Ki: it is a measure of affinity in units of concentration, obtained from inhibition or displacement. Low values mean tighter binding, high ones weaker binding.
